Experimental data from ChEMBL document CHEMBL1137650, “An OXA-66/OXA-51-like carbapenemase and possibly an efflux pump are associated with resistance to imipenem in Acinetobacter baumannii” (2007).
In brackets after ≈: the same amount, converted by molar mass.

Assays:
Acinetobacter baumannii [1] = assay: Antibacterial activity against imipenem-resistant Acinetobacter baumannii abh11 by broth dilution method; format: functional
How it was run: (§1)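 Clinical isolates were collected at three Taiwan hospitals (1993–2003) and grown in tryptic soy broth at 37°C for 18 h. MIC by broth dilution following CLSI recommendations.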

Escherichia coli [2] = assay: Antibacterial activity against Escherichia coli TOP10 by Etest; format: functional
How it was run: (§2)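 E. coli TOP10 carrying empty pBAD/Myc-His or pBAD/Myc-His with blaOXA-66 cloned from the named strain, grown at 37°C in LB with 50 μg/ml ampicillin to OD600 0.5. Plated on Mueller-Hinton agar with 50 μg/ml ampicillin and 0.002% arabinose for induction. Imipenem MIC read by Etest.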

Acinetobacter baumannii [3] = assay: Antibacterial activity against imipenem-resistant Acinetobacter baumannii ISAB ab8(r) by broth dilution method; format: functional
Acinetobacter baumannii [4] = assay: Antibacterial activity against imipenem-intermediate Acinetobacter baumannii ab1297 by broth dilution method; format: functional
How it was run: (§3)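 Clinical A. baumannii isolates collected at three Taiwanese hospitals, routinely grown in tryptic soy broth at 37°C for 18 h. MICs (μg ml⁻¹) were determined by broth dilution following CLSI recommendations, or by Etest strips following the manufacturer's instructions.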

Acinetobacter baumannii [5] = assay: Antibacterial activity against imipenem-resistant Acinetobacter baumannii abh17 by broth dilution method; format: functional; how it was run: as §1
Acinetobacter baumannii [6] = assay: Antibacterial activity against imipenem-susceptible Acinetobacter baumannii ab1254 by broth dilution method; format: functional; how it was run: as §1
Acinetobacter baumannii [7] = assay: Antibacterial activity against imipenem-susceptible Acinetobacter baumannii ab20 by broth dilution method; format: functional; how it was run: as §1
Acinetobacter baumannii [8] = assay: Antibacterial activity against imipenem-resistant Acinetobacter baumannii ISAB ab1254(r) by broth dilution method; format: functional
Acinetobacter baumannii [9] = assay: Antibacterial activity against imipenem-resistant Acinetobacter baumannii abh20 by broth dilution method; format: functional; how it was run: as §1
Acinetobacter baumannii [10] = assay: Antibacterial activity against imipenem-resistant Acinetobacter baumannii ab1265 by broth dilution method; format: functional; how it was run: as §1
Acinetobacter baumannii [11] = assay: Antibacterial activity against imipenem-resistant Acinetobacter baumannii abh9 by broth dilution method; format: functional; how it was run: as §1
Acinetobacter baumannii [12] = assay: Antibacterial activity against imipenem-resistant Acinetobacter baumannii abh36 by broth dilution method; format: functional; how it was run: as §1
Acinetobacter baumannii [13] = assay: Antibacterial activity against imipenem-resistant Acinetobacter baumannii abh37 by broth dilution method; format: functional; how it was run: as §1
Acinetobacter baumannii [14] = assay: Antibacterial activity against imipenem-resistant Acinetobacter baumannii abh18 by broth dilution method; format: functional; how it was run: as §1
Acinetobacter baumannii [15] = assay: Ratio of MIC for Acinetobacter baumannii ISAB ab8(r) to MIC for Acinetobacter baumannii ISAB ab8(r) in presence of […] ug/ml efflux pump inhibitor carbonyl cyanide m-chlorophenyl-hydrazone; format: functional
Acinetobacter baumannii [16] = assay: Ratio of MIC for Acinetobacter baumannii ISAB ab8(r) to MIC for Acinetobacter baumannii ISAB ab1254(r) in presence of […] ug/ml efflux pump inhibitor carbonyl cyanide m-chlorophenyl-hydrazone; format: functional
Acinetobacter baumannii [17] = assay: microbe, parasite or virus in culture; settings: ISAB ab8(r)
Acinetobacter baumannii [18] = assay: Antibacterial activity against imipenem-resistant Acinetobacter baumannii ISAB ab1254(r) by broth dilution method in presence of 24 ug/ml efflux pump inhibitor carbonyl cyanide m-chlorophenyl-hydrazone; format: functional
Acinetobacter baumannii [19] = assay: Antibacterial activity against imipenem-resistant Acinetobacter baumannii abh13 by broth dilution method; format: functional; how it was run: as §1
Acinetobacter baumannii [20] = assay: Antibacterial activity against imipenem-susceptible Acinetobacter baumannii ab3 by broth dilution method; format: functional; how it was run: as §1
Acinetobacter baumannii [21] = assay: Antibacterial activity against imipenem-susceptible Acinetobacter baumannii ab12 by broth dilution method; format: functional; how it was run: as §1
Acinetobacter baumannii [22] = assay: Antibacterial activity against imipenem-resistant Acinetobacter baumannii abh26 by broth dilution method; format: functional; how it was run: as §1
Acinetobacter baumannii [23] = assay: Antibacterial activity against imipenem-resistant Acinetobacter baumannii abh39 by broth dilution method; format: functional; how it was run: as §1
Acinetobacter baumannii [24] = assay: Antibacterial activity against imipenem-susceptible Acinetobacter baumannii ab8 by broth dilution method; format: functional; how it was run: as §1
Acinetobacter baumannii [25] = assay: Antibacterial activity against imipenem-susceptible Acinetobacter baumannii ATCC 19606 by broth dilution method; format: functional; settings: ATCC 19606 = CIP 70.34 = JCM 6841
Acinetobacter baumannii [26] = assay: Antibacterial activity against imipenem-susceptible Acinetobacter baumannii ab1316 by broth dilution method; format: functional; how it was run: as §3
Escherichia coli [27] = assay: Antibacterial activity against Escherichia coli TOP10 expressing imipenem-susceptible Acinetobacter baumannii ab1254 blaoxa-66 gene by Etest; format: functional; how it was run: as §2
Escherichia coli [28] = assay: Antibacterial activity against Escherichia coli TOP10 expressing imipenem-resistant Acinetobacter baumannii ab1266 blaoxa-66 gene by Etest; format: functional; how it was run: as §2
Acinetobacter baumannii [29] = assay: Antibacterial activity against imipenem-resistant Acinetobacter baumannii abh14 by broth dilution method; format: functional; how it was run: as §1
Acinetobacter baumannii [30] = assay: Antibacterial activity against imipenem-resistant Acinetobacter baumannii ab1266 by broth dilution method; format: functional; how it was run: as §1
Acinetobacter baumannii [31] = assay: Antibacterial activity against imipenem-susceptible Acinetobacter baumannii ab1308 by broth dilution method; format: functional; how it was run: as §3
Acinetobacter baumannii [32] = assay: Antibacterial activity against imipenem-susceptible Acinetobacter baumannii ab4 by broth dilution method; format: functional; how it was run: as §1
Acinetobacter baumannii [33] = assay: Antibacterial activity against imipenem-resistant Acinetobacter baumannii abh29 by broth dilution method; format: functional; how it was run: as §1

| Compound | MIC (Acinetobacter baumannii [1]) [µg/mL] | MIC (Acinetobacter baumannii [4]) [µg/mL] | MIC (Acinetobacter baumannii [5]) [µg/mL] | MIC (Acinetobacter baumannii [6]) [µg/mL] | MIC (Acinetobacter baumannii [7]) [µg/mL] | MIC (Acinetobacter baumannii [9]) [µg/mL] | MIC (Acinetobacter baumannii [10]) [µg/mL] | MIC (Acinetobacter baumannii [11]) [µg/mL] | MIC (Acinetobacter baumannii [12]) [µg/mL] | MIC (Acinetobacter baumannii [13]) [µg/mL] | MIC (Acinetobacter baumannii [14]) [µg/mL] | MIC (Acinetobacter baumannii [19]) [µg/mL] | MIC (Acinetobacter baumannii [20]) [µg/mL] | MIC (Acinetobacter baumannii [21]) [µg/mL] | MIC (Acinetobacter baumannii [22]) [µg/mL] | MIC (Acinetobacter baumannii [23]) [µg/mL] | MIC (Acinetobacter baumannii [24]) [µg/mL] | MIC (Acinetobacter baumannii [26]) [µg/mL] | MIC (Acinetobacter baumannii [29]) [µg/mL] | MIC (Acinetobacter baumannii [30]) [µg/mL] | other results |
| --- | --- | --- | --- | --- | --- | --- | --- | --- | --- | --- | --- | --- | --- | --- | --- | --- | --- | --- | --- | --- | --- |
| C[C@@H](O)[C@H]1C(=O)N2C(C(=O)O)=C(SCCNC=N)C[C@H]12 [IMIPENEM ANHYDROUS] | 32 (≈ 107 µM) | 8 (≈ 26.7 µM) | 32 (≈ 107 µM) | 3 (≈ 10 µM) | 1.5 (≈ 5.01 µM) | 32 (≈ 107 µM) | > 32 | 32 (≈ 107 µM) | 32 (≈ 107 µM) | 32 (≈ 107 µM) | 32 (≈ 107 µM) | 32 (≈ 107 µM) | 1 (≈ 3.34 µM) | 1 (≈ 3.34 µM) | 32 (≈ 107 µM) | 32 (≈ 107 µM) | 1 (≈ 3.34 µM) | 3 (≈ 10 µM) | 32 (≈ 107 µM) | > 32 | MIC (Escherichia coli [2]): 0.19 µg/mL (≈ 0.635 µM); MIC (Acinetobacter baumannii [3]): 256 µg/mL (≈ 855 µM); MIC (Acinetobacter baumannii [8]): 128 µg/mL (≈ 428 µM); fold change (FC) (Acinetobacter baumannii [15]): 4; fold change (FC) (Acinetobacter baumannii [16]): 8; MIC (Acinetobacter baumannii [17]): 64 µg/mL (≈ 214 µM); MIC (Acinetobacter baumannii [18]): 16 µg/mL; MIC (Acinetobacter baumannii [25]): 0.38 µg/mL (≈ 1.27 µM); MIC (Escherichia coli [27]): 0.75 µg/mL (≈ 2.51 µM); MIC (Escherichia coli [28]): 1.5 µg/mL (≈ 5.01 µM); MIC (Acinetobacter baumannii [31]): 2 µg/mL (≈ 6.68 µM); MIC (Acinetobacter baumannii [32]): 1 µg/mL (≈ 3.34 µM); MIC (Acinetobacter baumannii [33]): 32 µg/mL (≈ 107 µM) |
| GENTAMICIN | > 256 | > 256 | > 256 | > 256 | > 256 | > 256 | > 256 | > 256 | > 256 | > 256 | > 256 | > 256 | 256 | > 256 | > 256 | > 256 | > 256 | > 256 | > 256 | > 256 | MIC (Acinetobacter baumannii [31]): > 256 µg/mL; MIC (Acinetobacter baumannii [32]): 256 µg/mL; MIC (Acinetobacter baumannii [33]): > 256 µg/mL |
